Measured values as given in ChEMBL document CHEMBL2440020, “Design, Synthesis, and Anti-leukemic Activity of Stereochemically Defined Constrained Analogs of FTY720 (Gilenya)” (ACS Med Chem Lett, 2013).
Calls of active or inactive are those of the source. The calls are words filed in the database; no cut-off is given here.

Tests used:
Assay type in all cases: functional, cell-based
[1] = tested on: SUP-B15; experiment: Cytotoxicity against Ph-positive human SUP-B15 cells at 0.1 to 10 uM after 72 hrs by vital dye exclusion/flow cytometric analysis
[2] = Downregulation of 4F2hc surface expression in Ph-positive human SUP-B15 cells at 10 uM after 72 hrs by vital dye exclusion/flow cytometric analysis
[3] = tested on: PC-3; experiment: Cytotoxicity against human PC3 cells after 72 hrs by vital dye exclusion/flow cytometric analysis; conditions: PC-3, 72 h
How it was run: (§1)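 Viability of human leukaemia and prostate cancer lines, and of murine bone marrow cells expressing BCR-Abl p190, was scored by vital dye exclusion and flow cytometry after 72 h of exposure. IC50 values are given as means with SEM and were compared with the reference control by two-tailed t-test.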

[4] = Cytotoxicity against Ph-negative human BLIN-1 cells after 72 hrs by vital dye exclusion/flow cytometric analysis; how it was run: as §1
[5] = tested on: DU-145; experiment: Cytotoxicity against human DU145 cells after 72 hrs by vital dye exclusion/flow cytometric analysis; conditions: DU-145, 72 h; how it was run: as §1
[6] = tested on: NALM-6; experiment: Cytotoxicity against Ph-negative human NALM6 cells after 72 hrs by vital dye exclusion/flow cytometric analysis; conditions: NALM-6, 72 h; how it was run: as §1
[7] = Cytotoxicity against Ph-positive human SUP-B15 cells after 72 hrs by vital dye exclusion/flow cytometric analysis; conditions: SUP-B15, 72 h; how it was run: as §1
[8] = tested on: BV-173; experiment: Cytotoxicity against Ph-positive human BV173 cells after 72 hrs by vital dye exclusion/flow cytometric analysis; conditions: BV-173, 72 h; how it was run: as §1
[9] = tested on: CCRF-CEM; experiment: Cytotoxicity against Ph-negative human CCRF-CEM cells after 72 hrs by vital dye exclusion/flow cytometric analysis; how it was run: as §1
[10] = Cytotoxicity against BCR-ABL fusion protein 190 expressing mouse bone marrow cells after 72 hrs by vital dye exclusion/flow cytometric analysis; conditions: Bone marrow cell; how it was run: as §1

Compound	Activity [1]	Activity [2]	IC50 [3] [µM]	IC50 [4] [µM]	IC50 [5] [µM]	IC50 [6] [µM]	IC50 [7] [µM]	IC50 [8] [µM]	IC50 [9] [µM]	IC50 [10] [µM]
CCCCCCCCc1ccc(CO[C@@H]2CCN[C@H]2CO)cc1	inactive									
CCCCCCCCc1ccc(CO[C@@H]2CN[C@@H](C)C2)cc1	Active	Active								
CCCCCCCCc1ccc(CO[C@H]2CCNC2)cc1	Active	Active								
CCCCCCCCc1ccc(CO[C@H]2CN[C@H](C)C2)cc1	Active	Active								
CCCCCCCCc1ccc(CO[C@@H]2CN[C@@H](CO)C2)cc1			13.5	6.9	15.1	13.5	2	3.8	8.2	0.5
CCCCCCCCc1ccc(CCC(N)(CO)CO)cc1 [FINGOLIMOD]			9.8	5.5	6.5	9.6	6.8	6.3	6.8	3.3
CCCCCCCCc1ccc(CO[C@@H]2CCNC2)cc1	Active	Active								
CCCCCCCCc1ccc(CO[C@H]2CN[C@@H](CO)C2)cc1							8.3	9.7	8.1	4
CCCCCCCCc1ccc(CO[C@@H]2CN[C@H](CO)C2)cc1							16.7	13.8	11.6	8.4
CCCCCCCCc1ccc(CO[C@H]2CN[C@H](CO)C2)cc1			14.3	7.5	10.8	15	7.7	10.4	11	5.7
CCCCCCCCc1ccc(CO[C@@H]2CN[C@@H](COC)C2)cc1	Active	Active								
